Test results from ChEMBL document CHEMBL1132767, “Design and synthesis of piperidinyl piperidine analogues as potent and selective M2 muscarinic receptor antagonists” (Bioorg Med Chem Lett, 2000).
pKi: −log10 of the molar value.

Experiments:
[1] = molecular target: T1, Muscarinic acetylcholine receptor M2 (Homo sapiens, UniProt P08172); assay: Binding affinity against Muscarinic acetylcholine receptor M2 stably expressed in CHO-K1 cells.; type: cell-based
T1 sequence (P08172 whole entry): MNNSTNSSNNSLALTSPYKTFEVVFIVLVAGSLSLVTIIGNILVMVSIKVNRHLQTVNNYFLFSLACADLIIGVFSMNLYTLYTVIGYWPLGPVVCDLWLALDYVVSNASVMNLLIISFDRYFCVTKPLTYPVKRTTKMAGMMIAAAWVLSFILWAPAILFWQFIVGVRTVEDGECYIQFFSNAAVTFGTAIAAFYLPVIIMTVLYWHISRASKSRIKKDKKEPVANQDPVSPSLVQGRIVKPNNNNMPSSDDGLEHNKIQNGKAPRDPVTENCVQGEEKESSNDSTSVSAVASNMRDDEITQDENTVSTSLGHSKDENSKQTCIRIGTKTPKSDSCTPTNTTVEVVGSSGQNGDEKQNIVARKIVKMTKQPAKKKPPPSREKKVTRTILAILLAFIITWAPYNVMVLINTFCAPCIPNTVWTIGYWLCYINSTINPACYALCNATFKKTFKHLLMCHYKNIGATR
How it was run: (§1)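 Competition binding against 180 pM [³H]QNB in 10 mM potassium phosphate buffer, pH 7.4, containing 1% DMSO and 0.4% methylcellulose. Incubated 120 min at room temperature to equilibrium. Bound and free label separated by filtration. Nonspecific binding defined with 0.5 mM atropine. Protein adjusted to give 700–1500 cpm specific binding. [³H]QNB Kd for each subtype from saturation binding over 5–2500 pM.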

[2] = molecular target: Muscarinic acetylcholine receptors; M1 & M2 (Homo sapiens) (UniProt P11229+P08172); assay: Binding affinity towards M1 receptor compared to M2 receptor.; type: protein assay
[3] = molecular target: Muscarinic acetylcholine receptors; M2 & M3 (Homo sapiens) (UniProt P20309+P08172); assay: Binding affinity towards M3 receptor compared to M2 receptor.; type: protein assay
[4] = molecular target: Muscarinic acetylcholine receptor M3 (Homo sapiens, UniProt P20309); assay: Binding affinity against Muscarinic acetylcholine receptor M3 expressed in CHO-K1 cells; type: cell-based; how it was run: as §1
[5] = molecular target: T2, Muscarinic acetylcholine receptor M1 (Homo sapiens, UniProt P11229); assay: Binding affinity against Muscarinic acetylcholine receptor M1 expressed in CHO-K1 cells; type: cell-based; how it was run: as §1
T2 sequence (P11229 whole entry): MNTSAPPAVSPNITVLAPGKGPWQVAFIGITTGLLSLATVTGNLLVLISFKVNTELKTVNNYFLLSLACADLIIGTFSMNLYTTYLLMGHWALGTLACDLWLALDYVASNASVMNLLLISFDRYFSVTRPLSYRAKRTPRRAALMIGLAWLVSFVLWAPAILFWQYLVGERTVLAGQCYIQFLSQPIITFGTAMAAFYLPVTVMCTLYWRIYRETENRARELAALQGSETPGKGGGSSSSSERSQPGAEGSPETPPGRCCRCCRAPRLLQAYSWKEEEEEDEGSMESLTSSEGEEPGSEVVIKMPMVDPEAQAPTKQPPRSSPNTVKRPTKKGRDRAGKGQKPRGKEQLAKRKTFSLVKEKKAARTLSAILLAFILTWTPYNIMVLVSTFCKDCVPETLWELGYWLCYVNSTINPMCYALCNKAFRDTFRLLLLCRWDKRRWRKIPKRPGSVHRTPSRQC

Sequence of Muscarinic acetylcholine receptor M3 (P20309 whole entry): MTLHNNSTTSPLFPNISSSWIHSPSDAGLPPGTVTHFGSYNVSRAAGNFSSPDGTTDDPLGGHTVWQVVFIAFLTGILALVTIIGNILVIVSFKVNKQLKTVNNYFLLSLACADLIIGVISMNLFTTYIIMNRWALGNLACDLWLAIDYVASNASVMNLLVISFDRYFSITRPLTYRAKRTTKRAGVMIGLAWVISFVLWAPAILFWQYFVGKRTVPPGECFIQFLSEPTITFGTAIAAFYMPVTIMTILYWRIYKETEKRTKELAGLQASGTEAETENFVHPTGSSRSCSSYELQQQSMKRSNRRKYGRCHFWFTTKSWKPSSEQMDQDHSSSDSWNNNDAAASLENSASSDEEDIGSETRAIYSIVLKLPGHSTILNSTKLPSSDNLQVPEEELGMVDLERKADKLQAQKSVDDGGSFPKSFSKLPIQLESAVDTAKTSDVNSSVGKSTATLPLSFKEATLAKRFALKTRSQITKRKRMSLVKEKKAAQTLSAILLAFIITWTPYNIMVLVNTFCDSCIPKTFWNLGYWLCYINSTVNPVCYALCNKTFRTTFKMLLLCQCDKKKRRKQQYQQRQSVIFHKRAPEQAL
Sequence of Muscarinic acetylcholine receptors; M2 & M3 (Homo sapiens) (P20309 whole entry, looked up, one chain of several): as the sequence (P20309 whole entry) above

Compound | pKi [1] | Selectivity [2] | Selectivity [3] | pKi [4] | pKi [5]
C=C(c1ccc(S(=O)(=O)c2ccc(OC)cc2)cc1)C1CCN(C2CCN(C(=O)C3CC3)CC2)CC1 | 9.59 | 262 | 260 | – | –
C=C(c1ccc(S(=O)(=O)c2ccc(OC)cc2)cc1)C1CCN(C2CCN(S(=O)(=O)CCCC)CC2)CC1 | 9.42 | 150 | 405 | – | –
C=C(c1ccc(S(=O)(=O)c2ccc(OC)cc2)cc1)C1CCN(C2CCN(S(=O)(=O)C(C)C)CC2)CC1 | 9.80 | 198 | 440 | – | –
C=C(c1ccc(S(=O)(=O)c2ccc(OC)cc2)cc1)C1CCN(C2CCN(C(=O)CCC)CC2)CC1 | 9.42 | 111 | 324 | 6.92 | 7.38
C=C(c1ccc(S(=O)(=O)c2ccc(OC)cc2)cc1)C1CCN(C2CCN(S(=O)(=O)Cc3ccccc3)CC2)CC1 | 8.84 | 23 | 54 | – | –
C=C(c1ccc(S(=O)(=O)c2ccc(OC)cc2)cc1)C1CCN(C2CCN(C(=O)C(C)C)CC2)CC1 | 8.66 | 53 | 40 | – | –
C=C(c1ccc(S(=O)(=O)c2ccc(OC)cc2)cc1)C1CCN(C2CCN(S(=O)(=O)c3ccccc3)CC2)CC1 | 9.44 | 104 | 558 | – | –
C=C(c1ccc(S(=O)(=O)c2ccc(OC)cc2)cc1)C1CCN(C2CCN(C(=O)OCc3ccccc3)CC2)CC1 | 9.35 | 24 | – | – | –
C=C(c1ccc(S(=O)(=O)c2ccc(OC)cc2)cc1)C1CCN(C2CCN(C(=O)OCC)CC2)CC1 | 9.96 | 59 | 34 | 8.43 | 8.19
C=C(c1ccc(S(=O)(=O)c2ccc(OC)cc2)cc1)C1CCN(C2CCN(C(=O)OCCCC)CC2)CC1 | 9.46 | 28 | – | – | –
C=C(c1ccc(S(=O)(=O)c2ccc(OC)cc2)cc1)C1CCN(C2CCN(C(=O)OC)CC2)CC1 | 9.00 | 61 | 55 | – | –
C=C(c1ccc(S(=O)(=O)c2ccc(OC)cc2)cc1)C1CCN(C2CCCCC2)CC1 | – | 16 | 3 | – | –
C=C(c1ccc(S(=O)(=O)c2ccc(OC)cc2)cc1)C1CCN(C2CCNCC2)CC1 | 8.94 | 8 | 3 | 8.47 | 8.04
C=C(c1ccc(S(=O)(=O)c2ccc(OC)cc2)cc1)C1CCN(C2CCN(S(=O)(=O)CCC)CC2)CC1 | 9.54 | 89 | 35 | 8.00 | 7.59
C=C(c1ccc(S(=O)(=O)c2ccc(OC)cc2)cc1)C1CCN(C2CCN(C(=O)OCC(C)C)CC2)CC1 | 9.52 | 35 | – | – | –
C=C(c1ccc(S(=O)(=O)c2ccc(OC)cc2)cc1)C1CCN(C2CCN(C(=O)OC(C)C)CC2)CC1 | 9.39 | 36 | – | – | –
C=C(c1ccc(S(=O)(=O)c2ccc(OC)cc2)cc1)C1CCN(C2CCN(C(=O)OCCC)CC2)CC1 | 9.23 | 69 | 40 | – | –
C=C(c1ccc(S(=O)(=O)c2ccc(OC)cc2)cc1)C1CCN(C2CCN(S(=O)(=O)CC)CC2)CC1 | 9.34 | 162 | 382 | – | –
C=C(c1ccc(S(=O)(=O)c2ccc(OC)cc2)cc1)C1CCN(C2CCN(C(=O)Cc3ccccc3)CC2)CC1 | 8.52 | 32 | 48 | – | –
C=C(c1ccc(S(=O)(=O)c2ccc(OC)cc2)cc1)C1CCN(C2CCN(C(=O)CC)CC2)CC1 | 8.42 | 16 | 13 | – | –
